Assay results: article PMC4278051 (Journal of Breast Cancer, 2014)

Key:
[1] = target: transient receptor potential vanilloid 1 (Homo sapiens, UniProt Q8NER1); test: Competition; conditions: inhibition of 1.2 nM ^3[H]RTX binding, MCF-7 membranes, Cheng-Prussoff
TRPV1 [2] = target: T1, TRPV1 (Homo sapiens, UniProt Q8NER1); test: Inhibition of RTX induced ^45Ca^2+ uptake by antagonists in MCF-7; assay type: cell-based; conditions: in the presence of RTX 2 nM, n=4
MCF-7 cells = test: MTT reduction proliferation assay; assay type: cell-based, human; conditions: 2, 24, 48 and 72 hours; for MCF-7 cell growth rate / viability compared to the controls (MTT): increasing concentrations (10^-10-10^-4 M capsaicin, capsazepine; 10^-10-10^-6 M RTX, 5-I-RTX), p<0.05, n=6
Procedure, shortened: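 MCF-7 cells grown in DMEM with 20% FBS were seeded at 5×10^3 cells/100 µL in 96-well plates. Cells were exposed to test compound at increasing concentrations (10-10 up to 10^-4 or 10^-6 M, by compound) and assayed at 2, 24, 48 and 72 h. MTT was added for 4 h at 37 °C, 5% CO2, and formazan was dissolved in DMSO for 10 min at RT. OD was read at 570 nm (n=6, mean±SEM) and analysed by Kruskal-Wallis with Dunn post-test.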

TRPV1 [3] = conditions: ref 23 (Rigoni et al.); cited from earlier work
TRPV1 [4] = target: T1, TRPV1; test: ^45Ca^2+ uptake assay, stimulation by agonists in MCF-7; assay type: cell-based; conditions: for E max of Ca^2+ uptake: 20 minutes at 37℃, 10^-11-10^-3 M, n=4

T1 sequence (Q8NER1 whole entry): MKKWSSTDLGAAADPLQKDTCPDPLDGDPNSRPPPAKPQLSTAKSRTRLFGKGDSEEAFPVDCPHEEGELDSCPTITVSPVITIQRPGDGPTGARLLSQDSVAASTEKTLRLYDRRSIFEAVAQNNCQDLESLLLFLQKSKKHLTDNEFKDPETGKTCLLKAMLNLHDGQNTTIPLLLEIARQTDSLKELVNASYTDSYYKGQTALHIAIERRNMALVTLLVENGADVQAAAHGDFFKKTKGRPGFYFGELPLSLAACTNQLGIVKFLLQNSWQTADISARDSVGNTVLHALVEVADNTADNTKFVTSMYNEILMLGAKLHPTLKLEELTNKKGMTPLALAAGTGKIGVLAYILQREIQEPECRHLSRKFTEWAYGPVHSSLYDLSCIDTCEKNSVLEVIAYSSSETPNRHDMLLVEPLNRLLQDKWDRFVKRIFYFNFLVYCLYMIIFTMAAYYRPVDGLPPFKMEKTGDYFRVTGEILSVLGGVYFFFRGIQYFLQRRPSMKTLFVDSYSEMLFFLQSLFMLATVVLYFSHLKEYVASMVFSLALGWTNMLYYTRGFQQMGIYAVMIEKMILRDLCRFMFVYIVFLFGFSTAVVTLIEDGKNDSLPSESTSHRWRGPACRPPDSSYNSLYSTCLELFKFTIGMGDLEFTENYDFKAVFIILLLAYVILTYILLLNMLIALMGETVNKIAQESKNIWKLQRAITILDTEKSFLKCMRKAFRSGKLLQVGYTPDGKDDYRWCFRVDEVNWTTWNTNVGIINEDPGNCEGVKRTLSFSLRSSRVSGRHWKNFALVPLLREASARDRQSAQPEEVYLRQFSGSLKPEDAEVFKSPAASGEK
Sequence of transient receptor potential vanilloid 1 (Q8NER1 whole entry): as above

| Structure (SMILES) | Ki [1] [nM] | E max of Ca^2+ influx inhibition (TRPV1 [2]) [%] | MCF-7 cell growth rate / viability compared to the controls (MTT) (MCF-7 cells) | Potency relative to the antagonist capsazepine (times more potent) (TRPV1 [3]) | EC50 (TRPV1 [4]) [nM] | Agonist character at TRPV1 expressed in MCF-7, from E max of calcium uptake (TRPV1 [4]; ^45Ca^2+ uptake) | E max of Ca^2+ uptake (TRPV1 [4]; ^45Ca^2+ uptake) [cpm] | Time dependence of MCF-7 growth inhibition (MTT) (MCF-7 cells) |
| --- | --- | --- | --- | --- | --- | --- | --- | --- |
| C=C(C)[C@]12C[C@@H](C)[C@@]34O[C@](Cc5ccccc5)(O[C@@H]1[C@@H]3C=C(COC(=O)Cc1cc(I)c(O)c(OC)c1)C[C@]1(O)C(=O)C(C)=C[C@@H]41)O2 [5-I-RTX, 5-iodoresiniferatoxin] | 0.056 | 108.3 | significant decrease | 20 |  |  |  |  |
| CCCCC/C=C\C/C=C\C/C=C\C/C=C\CCCC(=O)NCCO [Anandamide, anandamide] |  |  |  |  | 110 | full agonist | 557.0 |  |
| COc1cc(CNC(=O)CCCC/C=C/C(C)C)ccc1O [Capsaicin, capsaicin] |  |  | significant decrease |  |  |  | 478.8 |  |
| Oc1cc2c(cc1O)CN(C(=S)NCCc1ccc(Cl)cc1)CCC2 [Capsazepine, capsazepine] |  |  | significant decrease |  |  |  |  |  |
| C=C(C)[C@]12C[C@@H](C)[C@@]34O[C@](Cc5ccccc5)(O[C@@H]1[C@@H]3C=C(COC(=O)Cc1ccc(O)c(OC)c1)C[C@]1(O)C(=O)C(C)=C[C@@H]41)O2 [RTX, resiniferatoxin] |  |  | significant decrease |  | 24 |  | 777.0 | time-dependent behavior |
